The text below walks through data of ChEMBL document CHEMBL3272242, “Sulfamylurea hypoglycemic agents. 6. High-potency derivatives” (J Med Chem, 1976).

Holding throughout (assay type): functional
Design in all cases: scale not given: the % may be the effect or the level left
Common to all, as to conditions: route intraperitoneal

Test [1] deals with Rattus norvegicus. Description: Hypoglycemic activity in 18 to 24 hrs-fasted rat assessed as reduction in blood glucose at 1 mg/kg, ip measured after 1 hr relative to saline-treated control. The method in brief:
(§1)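 Unanesthetized male Charles River rats (200–250 g), fasted 18–24 h, in groups of five or six. Single ip dose. Tail-vein blood drawn before dosing and 1 h after. Glucose measured by ferricyanide reduction micromethod on an autoanalyzer. Value is the percent fall in blood glucose at 1 h versus a saline-treated control group. Significance levels are p < 0.05, 0.01 and 0.001.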

The subject of test [2] is Rattus norvegicus. Description: Hypoglycemic activity in 18 to 24 hrs-fasted rat assessed as reduction in blood glucose at 5 mg/kg, ip measured after 1 hr relative to saline-treated control. The method in brief: as §1
In test [3] the test system is Rattus norvegicus. Description: Hypoglycemic activity in 18 to 24 hrs-fasted rat assessed as reduction in blood glucose at 15 mg/kg, ip measured after 1 hr relative to saline-treated control. Summed up:
as §1

`COc1ccc(Cl)cc1C(=O)NCCC1CCN(S(=O)(=O)NC(=O)NC[C@@H]2C[C@@H]3C=C[C@@H]2C3)CC1` (relative stereo): the Activity was determined as 27% in the test with Rattus norvegicus [1] and 37% with Rattus norvegicus [2].
`O=C(NC[C@@H]1C[C@@H]2C=C[C@@H]1C2)NS(=O)(=O)N1CCC(CCNC(=O)c2cscn2)CC1` (relative stereo): the Activity in the test on Rattus norvegicus [3] was determined as 37%.
For the compound `Cn1cc(C(=O)NCCC2CCN(S(=O)(=O)NC(=O)NC[C@@H]3C[C@@H]4C=C[C@@H]3C4)CC2)c(=O)n(C)c1=O` (relative stereo), the Activity with Rattus norvegicus [3] stood at 32%; in the test with Rattus norvegicus [1] it was 12%; with Rattus norvegicus [2], 23%.
Consider `Cc1ncccc1C(=O)NCCC1CCN(S(=O)(=O)NC(=O)NC[C@@H]2C[C@@H]3C=C[C@@H]2C3)CC1.O` (relative stereo), for which, in the test with Rattus norvegicus [2], the Activity is 16%.
`O=C(NC[C@@H]1C[C@@H]2C=C[C@@H]1C2)NS(=O)(=O)N1CCC(CCNC(=O)c2cccc3c2OCCO3)CC1`: the Activity in the test with Rattus norvegicus [3] amounted to 40%; with Rattus norvegicus [2] it was 11%.
In the case of `Cn1cc(C(=O)NCCC2CCN(S(=O)(=O)NC(=O)NC[C@@H]3C[C@@H]4CC[C@@H]3C4)CC2)c(=O)n(C)c1=O.O` (relative stereo), the Activity in the test with Rattus norvegicus [2] is 22%.
Same read-out and setting: to `CCCn1cc(C(=O)NCCC2CCN(S(=O)(=O)NC(=O)NC[C@@H]3C[C@@H]4C=C[C@@H]3C4)CC2)c(=O)n(CC)c1=O.O` (relative stereo) belongs 19%.
As for `O=C(NC1CCCCC1)NS(=O)(=O)N1CCC(CCNC(=O)c2ccc3c(c2)OCO3)CC1`, in the test with Rattus norvegicus [3], the Activity came out at 17%.
On the same count and under the same terms, to `O=C(NC1CCCCC1)NS(=O)(=O)N1CCC(CCNC(=O)c2nsc3ccccc23)CC1` belongs 17%.
Turning to `Cn1cc(C(=O)NCCC2CCN(S(=O)(=O)NC(=O)NC34CC5CC(CC(C5)C3)C4)CC2)c(=O)n(C)c1=O.O`, the Activity in the test on Rattus norvegicus [2] was 27%.
Take `O=C(NC[C@@H]1C[C@@H]2C=C[C@@H]1C2)NS(=O)(=O)N1CCC(CCNC(=O)c2cnccc2Cl)CC1` (relative stereo): in the test with Rattus norvegicus [3], the Activity worked out at 12%.
As for `CSc1ccc(C(F)(F)F)cc1C(=O)NCCC1CCN(S(=O)(=O)NC(=O)NC2CCCCC2)CC1`, the Activity in the test with Rattus norvegicus [3] came to 24%.
As to `CC#N.O=C(NC[C@@H]1C[C@@H]2CC[C@@H]1O2)NS(=O)(=O)N1CCC(CCNC(=O)c2nc3ccccc3s2)CC1` (relative stereo), in the test with Rattus norvegicus [3], the Activity was determined as 30%.
In the case of `O=C(NC1CCCCC1)NS(=O)(=O)N1CCC(CCNC(=O)c2cccc3c2OCCO3)CC1`, the Activity was found to be 42% in the test on Rattus norvegicus [3] and 34% with Rattus norvegicus [2].
For `COc1ncccc1C(=O)NCCC1CCN(S(=O)(=O)NC(=O)NC[C@H]2C[C@@H]3CC[C@@H]2O3)CC1` (relative stereo), the Activity in the test with Rattus norvegicus [2] was found to be 14%.
As to `O=C(NC1CCCCC1)NS(=O)(=O)N1CCC(CCNC(=O)c2ccc3ccccc3n2)CC1`, in the test with Rattus norvegicus [2], the Activity is recorded as 11%.
Same read-out and setting: to `COc1ccc2nccc(C(=O)NCCC3CCN(S(=O)(=O)NC(=O)NC[C@@H]4C[C@@H]5C=C[C@@H]4C5)CC3)c2c1` (relative stereo) belongs 10%; to `COc1ncccc1C(=O)NCCC1CCN(S(=O)(=O)NC(=O)NC[C@H]2C[C@@H]3C=C[C@@H]2C3)CC1` (relative stereo), 20%.
As to `CCCNC(=O)NS(=O)(=O)N1CCC(CCNC(=O)c2cccc3c2OCCO3)CC1`, the Activity in the test on Rattus norvegicus [3] came out at 25%.
Take `COc1ncccc1C(=O)NCCC1CCN(S(=O)(=O)NC(=O)NC[C@@H]2C[C@@H]3CC[C@@H]2O3)CC1` (relative stereo): in the test on Rattus norvegicus [2], the Activity was found to be 34%.
On the same count and under the same terms, the result for `COc1ccc(Cl)cc1C(=O)NCCC1CCN(S(=O)(=O)NC(=O)NN2CCCCCC2)CC1` reads 36%; that for `O=C(NC[C@@H]1C[C@@H]2C=C[C@@H]1C2)NS(=O)(=O)N1CCC(CCNC(=O)c2ccc3ccccc3n2)CC1` (relative stereo), 21%; that for `O=C(NC1CCCCC1)NS(=O)(=O)N1CCC(CCNC(=O)c2csnn2)CC1`, 19%.
`O=C(NC[C@@H]1C[C@@H]2CC[C@@H]1O2)NS(=O)(=O)N1CCC(CCNC(=O)C2Oc3ccccc3O2)CC1` (relative stereo): the Activity with Rattus norvegicus [3] was 38%; with Rattus norvegicus [2] it was 15%.
As for `CCOCCNC(=O)NS(=O)(=O)N1CCC(CCNC(=O)c2cccnc2OC)CC1`, the Activity with Rattus norvegicus [2] was found to be 7%.
`Cn1cc(C(=O)NCCC2CCN(S(=O)(=O)NC(=O)NC3CCCCC3)CC2)c(=O)n(C)c1=O`: the Activity in the test with Rattus norvegicus [3] is 15%.
As to `O=C(NC1CCCCC1)NS(=O)(=O)N1CCC(CCNC(=O)C(F)(F)F)CC1`, the Activity in the test with Rattus norvegicus [2] is 13%.
Consider `Cn1cccc(C(=O)NCCC2CCN(S(=O)(=O)NC(=O)NC[C@@H]3C[C@@H]4C=C[C@@H]3C4)CC2)c1=O` (relative stereo), for which the Activity with Rattus norvegicus [3] was found to be 40%; in the test with Rattus norvegicus [1], 19%.
Turning to `COc1ccc(Cl)cc1C(=O)NCCC1CCN(S(=O)(=O)NC(=O)NC23CC4CC(CC(C4)C2)C3)CC1`, the Activity in the test with Rattus norvegicus [2] turned out to be 29%.
Turning to `Cc1ncsc1C(=O)NCCC1CCN(S(=O)(=O)NC(=O)NC[C@@H]2C[C@@H]3C=C[C@@H]2C3)CC1` (relative stereo), the figures for the Activity in the test on Rattus norvegicus [3] and in the test on Rattus norvegicus [2] were 25% and 11%, respectively.
As for `COc1ccncc1C(=O)NCCC1CCN(S(=O)(=O)NC(=O)NC[C@@H]2C[C@@H]3C=C[C@@H]2C3)CC1` (relative stereo), the Activity with Rattus norvegicus [2] was found to be 14%.
Turning to `Cc1ncccc1C(=O)NCCC1CCN(S(=O)(=O)NC(=O)NC2CCCCC2)CC1`, the Activity in the test with Rattus norvegicus [2] is recorded as 16%.
The same measure, in the same setting: the result for `COc1ccc2nccc(C(=O)NCCC3CCN(S(=O)(=O)NC(=O)NC4CCCCC4)CC3)c2c1.O` reads 15%.
Take `COc1ncccc1C(=O)NCCC1CCN(S(=O)(=O)NC(=O)NC23CC4CC(CC(C4)C2)C3)CC1`: the Activity in the test on Rattus norvegicus [1] was 12%; with Rattus norvegicus [2], 25%.
For `COc1ccc(Cl)cc1C(=O)NCCC1CCN(S(=O)(=O)NC(=O)NC[C@H]2C[C@@H]3CC[C@@H]2O3)CC1.O` (relative stereo), in the test with Rattus norvegicus [2], the Activity was 27%.
With `O=C(NC[C@@H]1C[C@@H]2CC[C@@H]1O2)NS(=O)(=O)N1CCC(CCNC(=O)c2cccc3c2OCCO3)CC1` (relative stereo), the results for the Activity in the test with Rattus norvegicus [3] and with Rattus norvegicus [2] were 13% and 15%, respectively.
Take `COc1ccc(NC(=O)NS(=O)(=O)N2CCC(CCNC(=O)c3cc(Cl)ccc3OC)CC2)cc1.O`: in the test on Rattus norvegicus [2], the Activity was 27%.
As to `O.O=C(NC1CCCCC1)NS(=O)(=O)N1CCC(CCNC(=O)c2ccnc3ccccc23)CC1`, the Activity with Rattus norvegicus [2] is 16%.
For the compound `CC(=O)NCCC1CCN(S(=O)(=O)NC(=O)NC[C@@H]2C[C@@H]3C=C[C@@H]2C3)CC1` (relative stereo), the figures for the Activity with Rattus norvegicus [3] and with Rattus norvegicus [2] were 25% and 18%, respectively.
Turning to `CCCCCCNC(=O)NS(=O)(=O)N1CCC(CNC(=O)c2cc(Cl)ccc2OC)CC1`, the Activity with Rattus norvegicus [2] turned out to be 17%.
Take `O=C(NC1CCCCC1)NS(=O)(=O)N1CCC(CCNC(=O)c2cccc3cccnc23)CC1`: the Activity is 29% in the test on Rattus norvegicus [1] and 37% in the test on Rattus norvegicus [2].
For `O.O=C(NC[C@@H]1C[C@@H]2C=C[C@@H]1C2)NS(=O)(=O)N1CCC(CCNC(=O)c2cccc3cccnc23)CC1` (relative stereo) the same measures were 32% and 34%.
On to `COc1ncccc1C(=O)NCCC1CCN(S(=O)(=O)NC(=O)NCC2CCCO2)CC1` (stereo unspecified), for which the Activity with Rattus norvegicus [2] was found to be 16%.
For the compound `COc1ccc(Cl)cc1C(=O)NCCC1CCN(S(=O)(=O)NC(=O)NC[C@@H]2C[C@@H]3CC[C@@H]2O3)CC1` (relative stereo), in the test with Rattus norvegicus [2], the Activity is on record as 30%.
As for `COc1ncccc1C(=O)NCCC1CCN(S(=O)(=O)NC(=O)NCC2CCCCO2)CC1` (stereo unspecified), in the test with Rattus norvegicus [2], the Activity turned out to be 12%.
As to `COc1ccc(Cl)cc1C(=O)NCC1CCN(S(=O)(=O)NC(=O)NC[C@@H]2C[C@@H]3C=C[C@@H]2C3)CC1` (relative stereo), the Activity with Rattus norvegicus [2] is reported as 15%.
On the same count and under the same terms, the result for `O=C(NC1CCCCC1)NS(=O)(=O)N1CCC(CCNC(=O)C2Oc3ccccc3O2)CC1` reads 8%.
In the case of `COc1ncccc1C(=O)NCCC1CCN(S(=O)(=O)NC(=O)NC[C@@H]2C[C@@H]3CC[C@@H]2C3)CC1` (relative stereo), in the test on Rattus norvegicus [2], the Activity came to 35%.
For `COc1ccc(Cl)cc1C(=O)NCCC1CCN(S(=O)(=O)NC(=O)NC2CCCCC2)CC1`, the Activity came out at 39% with Rattus norvegicus [1] and 25% in the test on Rattus norvegicus [2].
On to `COc1ccc(C(=O)NCCC2CCN(S(=O)(=O)NC(=O)NC[C@@H]3C[C@@H]4C=C[C@@H]3C4)CC2)cn1` (relative stereo), for which the Activity was found to be 32% with Rattus norvegicus [3] and 11% in the test on Rattus norvegicus [2].
With `CCCCn1cc(C(=O)NCCC2CCN(S(=O)(=O)NC(=O)NC[C@@H]3C[C@@H]4C=C[C@@H]3C4)CC2)c(=O)n(CCCC)c1=O` (relative stereo), in the test on Rattus norvegicus [2], the Activity was 12%.
As to `O=C(NC[C@@H]1C[C@@H]2C=C[C@@H]1C2)NS(=O)(=O)N1CCC(CCNC(=O)c2cnsc2)CC1` (relative stereo), in the test with Rattus norvegicus [3], the Activity worked out at 14%.
In the case of `COc1ccc(Cl)cc1C(=O)NCC1CCN(S(=O)(=O)NC(=O)NC2CCCCC2)CC1.O`, the Activity with Rattus norvegicus [2] is 20%.
On the same count and under the same terms, the result for `O=C(NC[C@@H]1C[C@@H]2C=C[C@@H]1C2)NS(=O)(=O)N1CCC(CCNC(=O)C(F)(F)F)CC1` (relative stereo) reads 22%; that for `CCCNC(=O)NS(=O)(=O)N1CCC(CCNC(=O)c2cc(C(F)(F)F)nn2C)CC1`, 11%; that for `Cc1cccc(C(=O)NCCC2CCN(S(=O)(=O)NC(=O)NC[C@@H]3C[C@@H]4C=C[C@@H]3C4)CC2)n1` (relative stereo), 20%.
